The nature of data set [1]: Selectivity index, ratio of CC50 for human HepG2(2.2.15) cells to IC50 for Hepatitis B virus infected in human HepG2(2.2.15) cells assessed as inhibition of viral surface antigen secretion. Type of data set: functional. The procedure, abridged:
(§1)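 Ratio of CC50 in HepG 2.2.15 cells to the IC50 for HBeAg or HBsAg secretion. Both values come from ELISA and cytotoxicity runs on the same cell line. Each input is the mean of two independent experiments.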

Data set [2] relates to Hepatitis B virus. Kind of data set: Antiviral activity against Hepatitis B virus infected in human HepG2(2.2.15) cells assessed as inhibition of viral e antigen secretion after 6 days by ELISA. Type of data set: functional, organism-based. The note with it: HepG2 2.2.15, 144 h. The gist of the method: (§2)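 HepG 2.2.15 cells in DMEM with 10% FBS, 37 °C, 5% CO2. Treated for 6 days with refeeding every other day. Culture medium centrifuged at 6000 g to clear debris. HBeAg or HBsAg measured by quantitative ELISA on a microplate reader. IC50 = concentration giving 50% inhibition of secretion. Mean of two independent experiments.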
In general terms: An ELISA detects its analyte on a solid surface through an enzyme-linked reagent.

Data set [3] in a line: Cytotoxicity against human HepG2(2.2.15) cells. Type of data set: cell-based. The gist of the method:
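HepG 2.2.15 cells in DMEM with 10% FBS, 37 °C, 5% CO2. CC50 = concentration killing 50% of cells. Mean of two independent experiments.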

Data set [4] has as its system Hepatitis B virus. The data set can be described thus: Antiviral activity against Hepatitis B virus infected in human HepG2(2.2.15) cells assessed as inhibition of viral surface antigen secretion after 6 days by ELISA. Type of data set: functional, organism-based. The note with it: HepG2 2.2.15, 144 h. The gist of the method:
as §2

Data set [5] can be described thus: Selectivity index, ratio of CC50 for human HepG2(2.2.15) cells to IC50 for Hepatitis B virus infected in human HepG2(2.2.15) cells assessed as inhibition of viral e antigen secretion. Type of data set: functional. The gist of the method:
as §1

The test system of data set [6] is Hepatitis B virus. The data set can be described thus: Antiviral activity against Hepatitis B virus infected in human HepG2(2.2.15) cells assessed as inhibition of viral DNA replication after 6 days by PCR analysis. Type of data set: functional, organism-based. The gist of the method:
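HepG 2.2.15 cells in DMEM with 10% FBS, 5 mM L-glutamine, penicillin/streptomycin, 37 °C, 5% CO2; seeded 5 × 10^5 per well, medium changed every 2 days. Compound added after 6 days, refed every other day for 6 more days. HBV DNA by real-time PCR against a cloned HBV plasmid standard series. IC50 = 50% inhibition. Mean of two independent experiments.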

Where [7] appears, read: Hepatitis B virus, HepG2 2.2.15, 144 h, read-out: IC50.

This is an account of results in ChEMBL document CHEMBL1649405, “Structure-activity relationships study of 6-chloro-4-(2-chlorophenyl)-3-(2-hydroxyethyl) quinolin-2(1H)-one derivatives as novel non-nucleoside anti-hepatitis B virus agents” (Eur J Med Chem, 2011).

As for `Cn1c(=O)c(CCO)c(-c2ccccc2Cl)c2cc(Cl)ccc21`, the entries for the “Selectivity Index” value in data set [1] and in data set [5] were 1.6 and 1, respectively. Besides, the IC50 in the data set with Hepatitis B virus [2] was determined as 34 µM; with Hepatitis B virus [4], 22 µM. In addition, the CC50 in data set [3] came to 34 µM.
As to `COCC(=O)OCCc1c(-c2ccccc2Cl)c2cc(Cl)ccc2[nH]c1=O`, the “Selectivity Index” value in data set [1] is listed as 1.4; in data set [5] it was below 1. Besides, the figures for the IC50 in the data set with Hepatitis B virus [2] and in the data set with Hepatitis B virus [4] were above 74 µM and 32 µM, respectively. This compound showed a CC50 in data set [3] of 74 µM.
For `COc1ccc(/C=C/C(=O)OCCc2c(-c3ccccc3Cl)c3cc(Cl)ccc3[nH]c2=O)cc1OC`, the results for the “Selectivity Index” value in data set [1] and in data set [5] were above 58 and above 21, respectively. Further, the IC50 is 57 µM with Hepatitis B virus [2], 21 µM in the data set with Hepatitis B virus [4] and “Not Active” with Hepatitis B virus [6] (hepg2 2.2.15). Also, the CC50 in data set [3] is above 1200 µM.
Regarding `O=C(OCCc1c(-c2ccccc2Cl)c2cc(Cl)ccc2[nH]c1=O)C1CCCCC1`, the results for the “Selectivity Index” value in data set [1] and in data set [5] were 1.4 and 1.1, respectively. The IC50 with Hepatitis B virus [2] was determined as 34 µM; in the data set with Hepatitis B virus [4] it was 27 µM. Further, the midpoint of cytotoxicity in data set [3], the CC50, lay at 38 µM.
In the same order, the values of `O=C(OCCc1c(-c2ccccc2Cl)c2cc(Cl)ccc2[nH]c1=O)c1ccc([N+](=O)[O-])cc1` are 1.4, 1, 1600 µM, 1200 µM and 1600 µM.
As for `O=C(CCC1CCCCC1)OCCc1c(-c2ccccc2Cl)c2cc(Cl)ccc2[nH]c1=O`, the “Selectivity Index” value in data set [1] amounted to 1.9; in data set [5] it was 1.5. The figures for the IC50 in the data set with Hepatitis B virus [2] and in the data set with Hepatitis B virus [4] were 110 µM and 85 µM, respectively. Moreover, the midpoint of cytotoxicity in data set [3], the CC50, lay at 160 µM.
With `O=c1[nH]c2ccc(Cl)cc2c(-c2ccccc2Cl)c1CCO`, the entries for the “Selectivity Index” value in data set [1] and in data set [5] were 4.4 and 1, respectively. Also, the figures for the IC50 in the data set on Hepatitis B virus [2] and in the data set on Hepatitis B virus [4] were 360 µM and 86 µM, respectively. Besides, it took 380 µM to reach half-maximal cytotoxicity in data set [3] (CC50).
In the same order, the values of `O=C(OCCc1c(-c2ccccc2Cl)c2cc(Cl)ccc2[nH]c1=O)c1cccnc1` are 3, 3, 55 µM, 55 µM and 170 µM.
Taken in the same sequence, the figures for `O=C(/C=C/c1ccccc1)OCCc1c(-c2ccccc2Cl)c2cc(Cl)ccc2[nH]c1=O` were 7.6, 4, 56 µM, 30 µM and 230 µM.
In the same order, the values of `N#CCC(=O)OCCc1c(-c2ccccc2Cl)c2cc(Cl)ccc2[nH]c1=O` are 1.3, below 1, above 100 µM, 75 µM and 100 µM.
Consider `O=C(O)Cc1c(-c2ccccc2Cl)c2cc(Cl)ccc2[nH]c1=O`, for which the “Selectivity Index” value in data set [1] is 2.8; in data set [5] it was below 1. Besides, the half-inhibitory concentration (IC50) in the data set with Hepatitis B virus [2] is above 950 µM; with Hepatitis B virus [4], 350 µM. For the same compound, half-maximal cytotoxicity in data set [3] (CC50) was put at 950 µM.
In the case of `O=C(/C=C/c1ccc(C(F)(F)F)cc1)OCCc1c(-c2ccccc2Cl)c2cc(Cl)ccc2[nH]c1=O`, the “Selectivity Index” value in data set [1] is on record as above 6.1; in data set [5], above 73. Also, the results for the IC50 in the data set with Hepatitis B virus [2], in the data set with Hepatitis B virus [4] and in the data set on Hepatitis B virus [6] (hepg2 2.2.15) were 19 µM, 230 µM and “Not Active”, respectively. The CC50 in data set [3] was above 1400 µM.
Consider `COc1ccccc1/C=C/C(=O)OCCc1c(-c2ccccc2Cl)c2cc(Cl)ccc2[nH]c1=O`, for which the “Selectivity Index” value in data set [1] is on record as 13; in data set [5], 32. Also, the results for the IC50 in the data set with Hepatitis B virus [2], in the data set on Hepatitis B virus [4] and with Hepatitis B virus [6] (hepg2 2.2.15) were 24 µM, 61 µM and “Not Active”, respectively. Moreover, the CC50 in data set [3] is 770 µM.
Consider `O=C(/C=C/c1cccc(C(F)(F)F)c1)OCCc1c(-c2ccccc2Cl)c2cc(Cl)ccc2[nH]c1=O`, for which the “Selectivity Index” value was above 24 in data set [1] and above 63 in data set [5]. Besides, the IC50 in the data set on Hepatitis B virus [2] was determined as 22 µM; in the data set on Hepatitis B virus [4], 58 µM; with Hepatitis B virus [6] (setting [7]) it was 410 µM. Also, the CC50 in data set [3] is above 1400 µM.
Turning to `CC(=O)NCC(=O)OCCc1c(-c2ccccc2Cl)c2cc(Cl)ccc2[nH]c1=O`, the “Selectivity Index” value in data set [1] is given as 1.4; in data set [5], below 1. The results for the IC50 in the data set on Hepatitis B virus [2] and with Hepatitis B virus [4] were above 110 µM and 74 µM, respectively. This compound also registered a CC50 in data set [3] of 110 µM.
Taken in the same sequence, the figures for `O=C(CCOc1ccccc1)OCCc1c(-c2ccccc2Cl)c2cc(Cl)ccc2[nH]c1=O` were 1.4, 1.3, 35 µM, 33 µM and 46 µM.
With `CCC(=O)OCCc1c(-c2ccccc2Cl)c2cc(Cl)ccc2[nH]c1=O`, the “Selectivity Index” value in data set [1] came to 1.6; in data set [5], 1.5. In addition, the figures for the IC50 in the data set with Hepatitis B virus [2] and in the data set with Hepatitis B virus [4] were 62 µM and 59 µM, respectively. In data set [3], this compound registered a CC50 of 95 µM.
In the same order, the values of `O=C(OCCc1c(-c2ccccc2Cl)c2cc(Cl)ccc2[nH]c1=O)C1CCCC1` are 1, 1, 46 µM, 46 µM and 46 µM.
In the case of `CC(C)C(=O)OCCc1c(-c2ccccc2Cl)c2cc(Cl)ccc2[nH]c1=O`, the “Selectivity Index” value in data set [1] is given as 1.7; in data set [5], below 1. Also, the IC50 was above 62 µM in the data set with Hepatitis B virus [2] and 37 µM in the data set on Hepatitis B virus [4]. The same compound yielded a CC50 in data set [3] of 62 µM.
With `O=c1c(CCO)c(-c2ccccc2Cl)c2cc(Cl)ccc2n1Cc1ccccc1`, the “Selectivity Index” value in data set [1] and in data set [5] was 2.2 in each case. Further, the IC50 in the data set on Hepatitis B virus [2] and in the data set with Hepatitis B virus [4] was 12 µM throughout. In addition, the CC50 in data set [3] came out at 26 µM.
For the compound `C/C=C/C=C/C(=O)OCCc1c(-c2ccccc2Cl)c2cc(Cl)ccc2[nH]c1=O`, the “Selectivity Index” value amounted to 19 in data set [1] and 17 in data set [5]. Also, the results for the IC50 with Hepatitis B virus [2] and in the data set on Hepatitis B virus [4] were 26 µM and 23 µM, respectively. Also, it took 440 µM to reach half-maximal cytotoxicity in data set [3] (CC50).
`CCOCC(=O)OCCc1c(-c2ccccc2Cl)c2cc(Cl)ccc2[nH]c1=O`: the “Selectivity Index” value in data set [1] is 1.4; in data set [5], below 1. The IC50 is above 130 µM in the data set on Hepatitis B virus [2] and 95 µM in the data set with Hepatitis B virus [4]. Besides, the CC50 in data set [3] amounted to 130 µM.
Regarding `O=C(/C=C/c1ccc2c(c1)OCO2)OCCc1c(-c2ccccc2Cl)c2cc(Cl)ccc2[nH]c1=O`, the “Selectivity Index” value is given as above 8.1 in data set [1] and above 5.4 in data set [5]. Further, the values for the IC50 in the data set on Hepatitis B virus [2], in the data set with Hepatitis B virus [4] and in the data set with Hepatitis B virus [6] (setting [7]) were 220 µM, 150 µM and 160 µM, respectively.
For `CCCC(=O)OCCc1c(-c2ccccc2Cl)c2cc(Cl)ccc2[nH]c1=O`, the results for the “Selectivity Index” value in data set [1] and in data set [5] were 1.5 and below 1, respectively. Also, the IC50 in the data set on Hepatitis B virus [2] was above 52 µM; in the data set on Hepatitis B virus [4], 35 µM. In addition, the CC50 in data set [3] is 52 µM.
Regarding `O=C(O)CCC(=O)OCCc1c(-c2ccccc2Cl)c2cc(Cl)ccc2[nH]c1=O`, the “Selectivity Index” value in data set [1] and in data set [5] was below 1 throughout. Further, the IC50 in the data set on Hepatitis B virus [2] was above 110 µM; in the data set with Hepatitis B virus [4], 150 µM. The same compound came in with a CC50 in data set [3] of 110 µM.
As for `CC(=O)OCC(=O)OCCc1c(-c2ccccc2Cl)c2cc(Cl)ccc2[nH]c1=O`, the results for the “Selectivity Index” value in data set [1] and in data set [5] were 1.8 and 1.4, respectively. For the same compound, the IC50 turned out to be 71 µM in the data set with Hepatitis B virus [2] and 57 µM with Hepatitis B virus [4]. In data set [3], this compound yielded a CC50 of 100 µM.
As for `O=C(CN1C(=O)c2ccccc2C1=O)OCCc1c(-c2ccccc2Cl)c2cc(Cl)ccc2[nH]c1=O`, the “Selectivity Index” value in data set [1] is 5.7; in data set [5], below 1. Besides, the results for the IC50 in the data set with Hepatitis B virus [2] and in the data set on Hepatitis B virus [4] were above 960 µM and 170 µM, respectively. In data set [3], the midpoint of cytotoxicity, the CC50, lay at 960 µM.
As to `C/C=C/C(=O)OCCc1c(-c2ccccc2Cl)c2cc(Cl)ccc2[nH]c1=O`, the results for the “Selectivity Index” value in data set [1] and in data set [5] were 1.2 and 1.3, respectively. Moreover, the IC50 in the data set on Hepatitis B virus [2] came out at 22 µM; in the data set with Hepatitis B virus [4], 25 µM. Also, the midpoint of cytotoxicity in data set [3], the CC50, lay at 30 µM.
`CC(=O)N1CCC(C(=O)OCCc2c(-c3ccccc3Cl)c3cc(Cl)ccc3[nH]c2=O)CC1`: the “Selectivity Index” value in data set [1] is 1.6; in data set [5], below 1. Also, the IC50 in the data set on Hepatitis B virus [2] is above 82 µM; in the data set with Hepatitis B virus [4] it was 51 µM. Besides, in data set [3], the CC50 stood at 82 µM.
In the same order, the values of `O=C(OCCc1c(-c2ccccc2Cl)c2cc(Cl)ccc2[nH]c1=O)c1ccco1` are 1.9, 1.6, 58 µM, 51 µM and 98 µM.

A word on the IC50: it is the concentration needed to halve the response being measured. Usually CC50 stands for the concentration giving 50% cytotoxicity. Read a high CC50 as better tolerance by the cells.
